Legend:
Type in all cases: functional, cell-based
KB = experiment: Cytotoxicity against human KB cells by MTT assay
Summary of the method: (§1)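 Modified MTT colorimetric assay on five human cancer lines (KB epidermoid, HeLa S3 cervical, MCF-7 breast, Hep G2 hepatocellular, HT-29 colon adenocarcinoma). Doxorubicin was run as positive control.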

HepG2 = experiment: Cytotoxicity against human HepG2 cells by MTT assay; summary of the method: as §1
MCF7 = experiment: Cytotoxicity against human MCF7 cells by MTT assay; summary of the method: as §1
HeLa S3 = experiment: Cytotoxicity against human HeLaS3 cells by MTT assay; summary of the method: as §1
HT-29 = experiment: Cytotoxicity against human HT-29 cells by MTT assay; summary of the method: as §1

Row | SMILES | IC50 (KB) | IC50 (HepG2) | IC50 (MCF7) | IC50 (HeLa S3) | IC50 (HT-29)
1 | CC(C)=CCC/C(C)=C/Cc1c(O)ccc2c1O[C@H](c1ccc(O)cc1)CC2=O | > 10 µM | > 10 µM | > 10 µM | > 10 µM | > 10 µM
2 | C=C(C)/C=C/CC1(C)CCc2c(ccc3c2O[C@H](c2ccc(O)cc2)CC3=O)O1 (stereo not given in full) | > 10 µM | > 10 µM | > 10 µM | > 10 µM | > 10 µM
3 | C/C(=C\Cc1c(O)ccc2c1O[C@H](c1ccc(O)cc1)CC2=O)C/C=C/C(C)(C)O | > 10 µM | > 10 µM | > 10 µM | > 10 µM | > 10 µM
4 | CC1(CCC2OC2(C)C)CCc2c(ccc3c2O[C@H](c2ccc(O)cc2)CC3=O)O1 (stereo not given in full) | > 10 µM | > 10 µM | > 10 µM | 8.3 µM | > 10 µM
5 | C=C(CCC=C(C)C)C(O)Cc1c(O)ccc2c1O[C@H](c1ccc(O)cc1)CC2=O (stereo not given in full) | > 10 µM | > 10 µM | > 10 µM | > 10 µM | > 10 µM
6 | COC(C=C(C)C)C/C(C)=C/Cc1c(O)ccc2c1O[C@H](c1ccc(O)cc1)CC2=O (stereo not given in full) | > 10 µM | > 10 µM | > 10 µM | > 10 µM | > 10 µM
7 | CC(C)(O)/C=C/CC1(C)CCc2c(ccc3c2O[C@H](c2ccc(O)cc2)CC3=O)O1 (stereo not given in full) | > 10 µM | > 10 µM | > 10 µM | 6.6 µM | > 10 µM
8 | CC(C)=CCCC1(C)CCc2c(ccc3c2O[C@H](c2ccc(O)cc2)CC3=O)O1 (stereo not given in full) | 9.9 µM | > 10 µM | 9.9 µM | 8.1 µM | > 10 µM
9 | C=C(C)C(O)CC/C(C)=C/Cc1c(O)ccc2c1O[C@H](c1ccc(O)cc1)CC2=O (stereo not given in full) | > 10 µM | > 10 µM | > 10 µM | > 10 µM | > 10 µM
10 | CC(C)=CCCC(C)(O)C1Cc2c(ccc3c2O[C@H](c2ccc(O)cc2)CC3=O)O1 (stereo not given in full) | > 10 µM | > 10 µM | > 10 µM | > 10 µM | > 10 µM
11 | COC(C)(C)/C=C/C/C(C)=C/Cc1c(O)ccc2c1O[C@H](c1ccc(O)cc1)CC2=O | > 10 µM | > 10 µM | > 10 µM | > 10 µM | > 10 µM
12 | COc1cccc2c1C(=O)c1c(O)c3c(c(O)c1C2=O)C[C@@](O)(C(=O)CO)C[C@@H]3O[C@H]1C[C@H](N)[C@H](O)[C@H](C)O1 [DOXORUBICIN] | 0.13 µM | 1.07 µM | 0.61 µM | 0.03 µM | 0.34 µM
13 | CC(C)=CCCC1(C)CCc2c(cc(O)c3c2O[C@H](c2ccc(O)cc2)CC3=O)O1 (stereo not given in full) | > 10 µM | > 10 µM | > 10 µM | 9.9 µM | > 10 µM
14 | CC1(CCC(O)C(C)(C)O)CCc2c(ccc3c2O[C@H](c2ccc(O)cc2)CC3=O)O1 (stereo not given in full) | > 10 µM | > 10 µM | > 10 µM | > 10 µM | > 10 µM
15 | CC(C)=CCCC1(C)Oc2ccc3c(c2CC1O)O[C@H](c1ccc(O)cc1)CC3=O (stereo not given in full) | > 10 µM | > 10 µM | > 10 µM | > 10 µM | > 10 µM
16 | COC(C)(C)/C=C/CC1(C)CCc2c(ccc3c2O[C@H](c2ccc(O)cc2)CC3=O)O1 (stereo not given in full) | > 10 µM | > 10 µM | > 10 µM | 8.6 µM | > 10 µM
17 | C=C(C)C(O)CCC1(C)CCc2c(ccc3c2O[C@H](c2ccc(O)cc2)CC3=O)O1 (stereo not given in full) | > 10 µM | > 10 µM | > 10 µM | > 10 µM | > 10 µM
18 | CC1=CCC(O)C(C)(C)C1Cc1c(O)ccc2c1O[C@H](c1ccc(O)cc1)CC2=O (stereo not given in full) | > 10 µM | > 10 µM | > 10 µM | > 10 µM | > 10 µM

— ChEMBL document CHEMBL4330163, “Veluflavanones A-P, Cytotoxic Geranylated Flavanones from Dalbergia velutina Stems” (J Nat Prod, 2019)
